# Marks after values point to notes of the source that are not given here.
# Assays:
# [1] = test system: xenografts of diverse tumor types that were resistant to either docetaxel or paclitaxel; conditions: mouse models; cited from earlier work
# [2] = test system: castration-resistant and taxane- or cisplatin/etoposide-resistant prostate cancer; assay: Tumor response, dose-expansion CRPC cohort; assay type: in vivo, human
# [3] = test system: advanced solid tumors; assay: Tumor response, dose-escalation cohorts; assay type: in vivo, human; conditions: for Best overall response: Complete response / Best overall response: Partial response / Best overall response: Progressive disease / Best overall response: Stable disease / Best overall response: Unable to evaluate: Central read, RECIST 1.1
# Procedure, shortened: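 Adults with refractory advanced solid tumours took the drug orally once each morning on days 1–4 of 14-day cycles, fasting from 2 h predose (water only) until 1 h postdose. Doses were 1–30 mg (and 25 mg) without G-CSF, or 30–50 mg with subcutaneous G-CSF (300 or 480 µg daily). Scans were read centrally by RECIST 1.1 and locally by RECIST 1.0, with GCIG criteria for ovarian tumours.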
# [4] = test system: patients with advanced solid tumors; assay: Dose-limiting toxicities and maximum tolerated dose, dose-escalation phase; assay type: in vivo
# [5] = Central read, RECIST 1.1, expansion 40 mg + G-CSF, CRPC (n = 12)
# [6] = Local read, RECIST 1.0, expansion 40 mg + G-CSF, CRPC (n = 12)
# [7] = escalation 30 mg + G-CSF (n = 6)
# [8] = escalation 35 mg + G-CSF (n = 3)
# [9] = escalation 40 mg + G-CSF (n = 11)
# [10] = escalation 50 mg + G-CSF (n = 4)
# [11] = escalation 1, 2, 4, 8 mg (n = 4)
smiles,measurement,setting,value
Cc1csc(-c2nnc(Nc3ccc(Oc4ncccc4-c4ccnc(N)n4)cc3)c3ccccc23)c1 [AMG 900],Growth of xenografts,[1],inhibited growth
same,"Progression-free survival, median (80% CI)","[2]; Central read, RECIST 1.1, Kaplan-Meier, expansion 40 mg + G-CSF, CRPC (n = 12)",32.4 (15.7–39.6) weeks
same,Best overall response: Complete response,[2]; [5],0 Patients (%)
same,Best overall response: Not evaluable (postbaseline scan not readable),[2]; [5],2 (17) Patients (%)
same,Best overall response: Partial response,[2]; [5],0 Patients (%)
same,Best overall response: Progressive disease,[2]; [5],1 (8) Patients (%)
same,Best overall response: Stable disease,[2]; [5],9 (75) Patients (%)
same,Best overall response: Complete response,[2]; [6],0 Patients (%)
same,Best overall response: Not evaluable (postbaseline scan not readable),[2]; [6],1 (8) Patients (%)
same,Best overall response: Partial response,[2]; [6],0 Patients (%)
same,Best overall response: Progressive disease,[2]; [6],3 (25) Patients (%)
same,Best overall response: Stable disease,[2]; [6],8 (67) Patients (%)
same,Objective responses,"[2]; RECIST 1.1, CRPC",No objective responses
same,"Duration of stable disease, one patient with medullary thyroid cancer",[3]; 24 mg,> 3.5 years
same,"Tumor response, one patient with clear-cell endometrial cancer",[3]; 30 mg + G-CSF,partial response per RECIST 1.0 (local read) that was not confirmed per RECIST 1.1 (central read)
same,"Tumor response, one patient with ovarian cancer","[3]; 30 mg, RECIST 1.1 and GCIG criteria (central read)",partial response
same,Best overall response: Complete response,[3]; escalation 16 mg (n = 3),0 Patients (%)
same,Best overall response: Partial response,[3]; escalation 16 mg (n = 3),0 Patients (%)
same,Best overall response: Progressive disease,[3]; escalation 16 mg (n = 3),0 Patients (%)
same,Best overall response: Stable disease,[3]; escalation 16 mg (n = 3),2 (67) Patients (%)
same,Best overall response: Unable to evaluate,[3]; escalation 16 mg (n = 3),1 (33) Patients (%)
same,Best overall response: Complete response,[3]; escalation 24 mg (n = 6),0 Patients (%)
same,Best overall response: Partial response,[3]; escalation 24 mg (n = 6),0 Patients (%)
same,Best overall response: Progressive disease,[3]; escalation 24 mg (n = 6),1 (17) Patients (%)
same,Best overall response: Stable disease,[3]; escalation 24 mg (n = 6),5 (83) Patients (%)
same,Best overall response: Unable to evaluate,[3]; escalation 24 mg (n = 6),0 Patients (%)
same,Best overall response: Complete response,[3]; escalation 25 mg (n = 7),0 Patients (%)
same,Best overall response: Partial response,[3]; escalation 25 mg (n = 7),0 Patients (%)
same,Best overall response: Progressive disease,[3]; escalation 25 mg (n = 7),1 (14) Patients (%)
same,Best overall response: Stable disease,[3]; escalation 25 mg (n = 7),4 (57) Patients (%)
same,Best overall response: Unable to evaluate,[3]; escalation 25 mg (n = 7),2 (29) Patients (%)
same,Best overall response: Complete response,[3]; escalation 30 mg (n = 6),0 Patients (%)
same,Best overall response: Progressive disease,[3]; escalation 30 mg (n = 6),1 (17) Patients (%)
same,Best overall response: Stable disease,[3]; escalation 30 mg (n = 6),3 (50) Patients (%)
same,Best overall response: Unable to evaluate,[3]; escalation 30 mg (n = 6),1 (17) Patients (%)
same,Best overall response: Partial response,"[3]; escalation 30 mg (n = 6), patient also had a response by GCIG CA 125 criteria",1 (17)^b Patients (%)
same,Best overall response: Complete response,[3]; [7],0 Patients (%)
same,Best overall response: Partial response,[3]; [7],0 Patients (%)
same,Best overall response: Progressive disease,[3]; [7],3 (50) Patients (%)
same,Best overall response: Stable disease,[3]; [7],3 (50) Patients (%)
same,Best overall response: Unable to evaluate,[3]; [7],0 Patients (%)
same,Best overall response: Complete response,[3]; [8],0 Patients (%)
same,Best overall response: Partial response,[3]; [8],0 Patients (%)
same,Best overall response: Progressive disease,[3]; [8],2 (67) Patients (%)
same,Best overall response: Stable disease,[3]; [8],1 (33) Patients (%)
same,Best overall response: Unable to evaluate,[3]; [8],0 Patients (%)
same,Best overall response: Complete response,[3]; [9],0 Patients (%)
same,Best overall response: Partial response,[3]; [9],0 Patients (%)
same,Best overall response: Progressive disease,[3]; [9],2 (18) Patients (%)
same,Best overall response: Stable disease,[3]; [9],7 (64) Patients (%)
same,Best overall response: Unable to evaluate,[3]; [9],2 (18) Patients (%)
same,Best overall response: Complete response,[3]; [10],0 Patients (%)
same,Best overall response: Partial response,[3]; [10],0 Patients (%)
same,Best overall response: Progressive disease,[3]; [10],0 Patients (%)
same,Best overall response: Stable disease,[3]; [10],2 (50) Patients (%)
same,Best overall response: Unable to evaluate,[3]; [10],2 (50) Patients (%)
same,Best overall response: Complete response,[3]; [11],0 Patients (%)
same,Best overall response: Partial response,[3]; [11],0 Patients (%)
same,Best overall response: Progressive disease,[3]; [11],2 (50) Patients (%)
same,Best overall response: Stable disease,[3]; [11],2 (50) Patients (%)
same,Best overall response: Unable to evaluate,[3]; [11],0 Patients (%)
same,Progressive disease,[3]; dose-escalation phase (12 patients of 50),24%
same,Stable disease (best response),"[3]; dose-escalation phase, RECIST 1.1 (29 patients of 50)",58%
same,DLTs overall,[4]; in vivo,nine DLTs were reported in eight patients
same,Maximum tolerated dose (MTD) and recommended phase 2 dose,"[4]; with G-CSF, daily, 4 days on, 10 days off",40 mg
same,Maximum tolerated dose (MTD),"[4]; with G-CSF, oral, 4 days on/10 days off",40 mg/day
same,Maximum tolerated dose (MTD),"[4]; without G-CSF, daily, 4 days on, 10 days off",25 mg
same,Maximum tolerated dose (MTD),"[4]; without G-CSF, oral, 4 days on/10 days off",25 mg/day
